Source: ChEMBL document CHEMBL1126556, “Novel antiasthmatic agents with dual activities of thromboxane A2 synthetase inhibition and bronchodilation. 1. 2-[2-(1-Imidazolyl)alkyl]-1(2H)-phthalazinones” (J Med Chem, 1993)

Experiments:
Cavia porcellus [1] = test: In vivo inhibitory effect on airway constriction induced by histamine 2-5 micro g/kg iv at 1 min after 10 mg/kg intravenous dose in anesthetized guinea pigs; assay type: functional
Procedure, shortened: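 Male Dunkin-Hartley guinea pigs, anesthetized with pentobarbital 35 mg/kg ip, cannulated at jugular vein and trachea, ventilated at 10 mL/kg and 60 strokes/min. Insufflation pressure recorded continuously by transducer. Histamine given iv every 10 min until the constriction was reproducible. Compound 10 mg/kg iv given 1 min before the next challenge. Result is mean % inhibition against control response, from ≥3 experiments.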

Cavia porcellus [2] = species: Cavia porcellus; test: Tested in vitro for bronchodilatory activity by spontaneous tone inhibition in guinea pig tracheal strips; assay type: functional; conditions: Trachea
[3] = test system: Thromboxane-A synthase (Oryctolagus cuniculus); test: Tested for inhibition of thromboxane A2 (TXA2) production in rabbit by in vitro assay at 1 uM
[4] = biological target: T1, Thromboxane-A synthase (Rattus norvegicus) (UniProt P49430); test: Tested for inhibition of thromboxane A2 (TXA2) production in rat serum by ex vivo assay after peroral dose of 30 mg/kg; assay type: functional, organism-based; set-up: dose 30 mg/kg
T1 sequence (whole entry): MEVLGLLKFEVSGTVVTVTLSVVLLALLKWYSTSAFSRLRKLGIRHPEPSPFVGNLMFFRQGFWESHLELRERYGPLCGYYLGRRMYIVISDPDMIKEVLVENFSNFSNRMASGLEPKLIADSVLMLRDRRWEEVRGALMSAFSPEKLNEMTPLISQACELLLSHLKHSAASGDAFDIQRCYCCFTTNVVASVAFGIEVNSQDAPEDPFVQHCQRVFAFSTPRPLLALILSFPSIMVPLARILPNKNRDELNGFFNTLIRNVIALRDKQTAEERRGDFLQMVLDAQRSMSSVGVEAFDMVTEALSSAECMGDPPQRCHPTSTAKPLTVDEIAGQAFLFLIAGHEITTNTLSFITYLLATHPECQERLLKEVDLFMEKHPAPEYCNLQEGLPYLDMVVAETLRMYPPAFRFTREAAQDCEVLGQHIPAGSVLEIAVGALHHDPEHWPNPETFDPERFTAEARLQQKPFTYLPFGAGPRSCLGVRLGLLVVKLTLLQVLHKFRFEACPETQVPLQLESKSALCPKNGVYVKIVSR
Procedure, shortened: (§1)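 Male SD rats (240–260 g), fasted 20 h, dosed orally in 0.5% carboxymethylcellulose or given vehicle. After 1 h under ether, 2 mL cardiac blood was drawn and clotted 90 min at 37 °C. Serum was EtOH-deproteinized and stored at -20 °C. TXB₂ measured by radioimmunoassay. % inhibition calculated against each vehicle control group.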

[5] = Partition coefficient (logP); assay type: physicochemical; conditions: octanol/water
Rattus norvegicus = test: Tested for inhibition of TXA2 production in rat serum by ex vivo assay after peroral dose of 3 mg/kg; assay type: functional; conditions: route oral; procedure, shortened: as §1

SMILES	IC50 (Cavia porcellus [2]) [µM]	inhibition [3] [%]	inhibition [4] [%]	logP [5]	inhibition in vivo at 10 mg/kg (Cavia porcellus [1]) [%]	inhibition in vivo at 3 mg/kg (Rattus norvegicus) [%]
O=C(O)c1ccc(-c2nn(CCn3ccnc3)c(=O)c3ccccc23)cc1	64.6	24	–	–	21	–
CCOC(=O)c1ccc(-c2nn(CCn3ccnc3)c(=O)c3ccccc23)cc1	10	60	–	–	92	–
CC(C)Cc1nn(CCn2ccnc2)c(=O)c2ccccc12	12	14	21	2	–	–
O=c1c2ccccc2c(-c2ccccc2)nn1CCCCn1ccnc1	17.4	65	–	–	–	–
CC(=O)c1ccc(-c2nn(CCn3ccnc3)c(=O)c3ccccc23)s1	15.1	80	5	1.51	94	–
CCc1ccsc1-c1nn(CCn2ccnc2)c(=O)c2ccccc12	18.6	68	46	–	84	–
O=c1c2ccccc2c(-c2ccc(F)cc2)nn1CCn1ccnc1	15.8	33	46	–	100	–
Cc1nn(CCn2ccnc2)c(=O)c2ccccc12	> 100	10	–	0.538	–	–
O=c1c2ccccc2c(-c2ccccc2)nn1CCCCCn1ccnc1	23.4	69	–	–	–	–
CCOC(=O)c1ccc(-c2nn(CCn3ccnc3)c(=O)c3ccccc23)s1	13.2	62	–	–	92	–
O=c1c2ccccc2c(Cc2ccccc2)nn1CCn1ccnc1	10.7	45	-5	–	98	–
O=c1c2ccccc2c(-c2ccccn2)nn1CCn1ccnc1	42.7	20	41	0.87	30	–
O=c1c2ccccc2c(-c2ccncc2)nn1CCn1ccnc1	24	27	47	0.66	100	–
O=c1c2ccccc2c(-c2ccc(C(F)(F)F)cc2)nn1CCn1ccnc1	11.2	40	–	–	–	–
O=C(O)/C=C/c1ccc(Cn2ccnc2)cc1 [OZAGREL]	> 1000	–	–	–	0	–
Cn1c(=O)c2[nH]cnc2n(C)c1=O [AMINOPHYLLINE]	46.8	–	0	–	86	–
O=C(O)c1ccccc1-c1nn(CCn2ccnc2)c(=O)c2ccccc12	49	14	–	–	94	–
O=C(O)c1ccc(-c2nn(CCn3ccnc3)c(=O)c3ccccc23)s1	34.7	–	–	–	5	–
CCOC(=O)c1ccccc1-c1nn(CCn2ccnc2)c(=O)c2ccccc12	60.3	64	–	–	60	–
O=c1c2ccccc2c(-c2ccco2)nn1CCn1ccnc1	42.7	27	–	1.52	–	–
O=c1c2ccccc2c(-c2cccnc2)nn1CCn1ccnc1	26.9	–	90	0.66	97	63
O=c1c2ccccc2c(-c2ccccc2)nn1CCCn1ccnc1	11	57	–	–	–	–
COc1ccc(-c2nn(CCn3ccnc3)c(=O)c3ccccc23)cc1	25.1	74	50	2.06	0	–
O=C(O)c1cccc(-c2nn(CCn3ccnc3)c(=O)c3ccccc23)c1	> 100	10	–	–	33	–

Further lines, with some results ahead:

IC50 (Cavia porcellus [2]) [µM]	inhibition [3] [%]	inhibition [4] [%]	logP [5]	SMILES	inhibition in vivo at 10 mg/kg (Cavia porcellus [1]) [%]	inhibition in vivo at 3 mg/kg (Rattus norvegicus) [%]
1.45	47	15	–	O=c1c2ccccc2c(-c2ccc(Cl)s2)nn1CCn1ccnc1	96	–
2.04	63	40	–	O=c1c2ccccc2c(-c2ccc(Cl)cc2)nn1CCn1ccnc1	71	–
9.77	79	–	–	O=c1c2ccccc2c(-c2ccccc2)nn1CCCCCCn1ccnc1	–	–
5.62	54	68	–	CCOc1ccc(-c2nn(CCn3ccnc3)c(=O)c3ccccc23)cc1	87	–
3.55	22	47	1.99	O=c1c2ccccc2c(-c2cccs2)nn1CCn1ccnc1	84	–
6.61	53	0	–	Cc1ccc(-c2nn(CCn3ccnc3)c(=O)c3ccccc23)s1	26	–
5.13	76	0	–	Cc1ccc(-c2nn(CCn3ccnc3)c(=O)c3ccccc23)cc1	94	–
4.27	88	–	1.94	COc1ccc(-c2nn(CCn3ccnc3)c(=O)c3ccccc23)s1	–	–
1	49	37	–	O=c1c2ccccc2c(-c2cccc(C(F)(F)F)c2)nn1CCn1ccnc1	42	–
3.89	63	60	–	COc1ccc(-c2nn(CCn3ccnc3)c(=O)c3ccccc23)cc1F	54	–
2.34	55	0	–	CCOC(=O)c1cccc(-c2nn(CCn3ccnc3)c(=O)c3ccccc23)c1	90	–
7.59	29	35	–	O=c1c2ccccc2c(Cc2cccs2)nn1CCn1ccnc1	100	–
5.89	38	–	2.63	O=c1c2ccccc2c(C2CCCC2)nn1CCn1ccnc1	98	–
1.78	67	52	3.02	CCc1ccc(-c2nn(CCn3ccnc3)c(=O)c3ccccc23)s1	96	–
5.37	64	52	–	CC(C)c1ccc(-c2nn(CCn3ccnc3)c(=O)c3ccccc23)cc1	68	–
5.62	49	40	–	O=c1c2ccccc2c(Cc2ccc(Cl)cc2)nn1CCn1ccnc1	100	–
6.46	27	32	–	COc1ccc(-c2nn(CCn3ccnc3)c(=O)c3ccccc23)cc1OC	90	–
8.13	63	–	–	O=c1c2ccccc2c(-c2ccccc2)nn1CCCCCCCCn1ccnc1	–	–
0.676	32	28	3.19	O=c1c2ccccc2c(C2CCCCC2)nn1CCn1ccnc1	71	–
1.32	41	0	2.14	O=c1c2ccccc2c(-c2ccccc2)nn1CCn1ccnc1	88	–
7.76	79	55	3.17	CCc1ccc(-c2nn(CCn3ccnc3)c(=O)c3ccccc23)cc1	8	–
4.47	83	67	2.7	CSc1ccc(-c2nn(CCn3ccnc3)c(=O)c3ccccc23)cc1	73	–
